Measured values published in ChEMBL document CHEMBL1141626, “Thiosemicarbazones active against Clostridium difficile” (2008).
In brackets after ≈: the same amount, converted by molar mass.

How the values were obtained:
Type in all cases: functional
Clostridioides difficile [1] = test: Antimicrobial activity against Clostridium difficile Z21 after 48 hrs
Procedure, shortened: (§1)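 Anaerobes incubated in an anaerobic cabinet for broth MIC determination. Drug-free incubations of the same organisms served as controls. Value is the minimum inhibitory concentration.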

Staphylococcus aureus [2] = test: Antimicrobial activity against Staphylococcus aureus H1 after 24 hrs
Procedure, shortened: (§2)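 MIC by dilution in nutrient broth. Anaerobic organisms were incubated in an anaerobic cabinet. Controls were the same organisms incubated without test compound.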

Clostridioides difficile [3] = test: Antimicrobial activity against Clostridium difficile O27 after 48 hrs; procedure, shortened: as §1
Clostridioides difficile [4] = test: Antimicrobial activity against Clostridium difficile Z173 after 48 hrs; procedure, shortened: as §1
Candida albicans [5] = test: Antimicrobial activity against Candida albicans 1015391
Cutibacterium acnes [6] = test: Antimicrobial activity against Propionibacterium acnes B5 after 48 hrs; procedure, shortened: as §1
[7] = test system: Staphylococcus epidermidis; test: Antimicrobial activity against Staphylococcus epidermidis 11 after 24 hrs; procedure, shortened: as §2
[8] = test system: Staphylococcus epidermidis; test: Antimicrobial activity against Staphylococcus epidermidis 8A after 24 hrs; procedure, shortened: as §2
Clostridioides difficile [9] = test: Antimicrobial activity against Clostridium difficile Z159 after 48 hrs; procedure, shortened: as §1
Clostridioides difficile [10] = test: Antimicrobial activity against Clostridium difficile NCTC 11204 after 48 hrs; conditions: NCTC 11204, 48 h; procedure, shortened: as §1
Staphylococcus aureus [11] = test: Antimicrobial activity against methicillin-resistant Staphylococcus aureus A1 after 24 hrs; procedure, shortened: as §2
Clostridioides difficile [12] = test: Antimicrobial activity against Clostridium difficile Z1577 after 48 hrs; procedure, shortened: as §1
Acinetobacter sp. [13] = test: Antimicrobial activity against Acinetobacter sp.5
Clostridioides difficile [14] = test: Antimicrobial activity against Clostridium difficile Z179 after 48 hrs; procedure, shortened: as §1
Clostridioides difficile [15] = test: Antimicrobial activity against Clostridium difficile Z164 after 48 hrs; procedure, shortened: as §1
Staphylococcus aureus [16] = test: Antimicrobial activity against methicillin-resistant Staphylococcus aureus C3 after 24 hrs; procedure, shortened: as §2
Candida albicans [17] = test: Antimicrobial activity against Candida albicans 1011377
Cutibacterium acnes [18] = test: Antimicrobial activity against Propionibacterium acnes C3 after 48 hrs; procedure, shortened: as §2
Clostridioides difficile [19] = test: Antimicrobial activity against Clostridium difficile Z158 after 48 hrs; procedure, shortened: as §1
Clostridioides difficile [20] = test: Antimicrobial activity against Clostridium difficile Z167 after 48 hrs; procedure, shortened: as §1
Acinetobacter sp. [21] = test: Antimicrobial activity against Acinetobacter sp.3
Clostridioides difficile [22] = test: Antimicrobial activity against Clostridium difficile Z168 after 48 hrs; procedure, shortened: as §1
Staphylococcus aureus [23] = test: Antimicrobial activity against Staphylococcus aureus V1 after 24 hrs; procedure, shortened: as §2
Cutibacterium acnes [24] = test: Antimicrobial activity against Propionibacterium acnes NCTC 737 after 48 hrs; conditions: NCTC 737, 48 h; procedure, shortened: as §2
Clostridioides difficile [25] = test: Antimicrobial activity against Clostridium difficile Z1578 after 48 hrs; procedure, shortened: as §1
Clostridioides difficile [26] = test: Antimicrobial activity against Clostridium difficile Z150 after 48 hrs; procedure, shortened: as §1
[27] = test system: Staphylococcus epidermidis; test: Antimicrobial activity against Staphylococcus epidermidis NCTC 11047 after 24 hrs; conditions: NCTC 11047, 24 h; procedure, shortened: as §2
[28] = test system: Staphylococcus epidermidis; test: Antimicrobial activity against Staphylococcus epidermidis 7A after 24 hrs; procedure, shortened: as §2
Cutibacterium acnes [29] = test: Antimicrobial activity against Propionibacterium acnes B3 after 24 hrs
Clostridioides difficile [30] = test: Antimicrobial activity against Clostridium difficile Z170 after 48 hrs; procedure, shortened: as §1
Clostridioides difficile [31] = test: Antimicrobial activity against Clostridium difficile Z1568 after 48 hrs; procedure, shortened: as §1
Candida albicans [32] = test: Antimicrobial activity against Candida albicans 1013781
Clostridioides difficile [33] = test: Antimicrobial activity against Clostridium difficile Z175 after 48 hrs; procedure, shortened: as §1
Clostridioides difficile [34] = test: Antimicrobial activity against Clostridium difficile Z162 after 48 hrs; procedure, shortened: as §1
Cutibacterium acnes [35] = test: Antimicrobial activity against Propionibacterium acnes D3 after 48 hrs; procedure, shortened: as §2
Acinetobacter sp. [36] = test: Antimicrobial activity against Acinetobacter sp.4
Candida albicans [37] = test: Antimicrobial activity against Candida albicans 1009116
Staphylococcus aureus [38] = test: Antimicrobial activity against methicillin-resistant Staphylococcus aureus E1 after 24 hrs; procedure, shortened: as §2
Clostridioides difficile [39] = test: Antimicrobial activity against Clostridium difficile Z1580 after 48 hrs; procedure, shortened: as §1

Question: Which results are given for CCNC(=S)N/N=C/C=C/c1ccc([N+](=O)[O-])o1?
Answer: MIC (Clostridioides difficile [1]): 16 µg/mL (≈ 59.6 µM); MIC (Staphylococcus aureus [2]): 16 µg/mL (≈ 59.6 µM); MIC (Clostridioides difficile [3]): 8 µg/mL (≈ 29.8 µM); MIC (Clostridioides difficile [4]): 8 µg/mL (≈ 29.8 µM); MIC (Candida albicans [5]): 128 µg/mL (≈ 477 µM); MIC (Cutibacterium acnes [6]): 8 µg/mL (≈ 29.8 µM); MIC [7]: 1 µg/mL (≈ 3.73 µM); MIC [8]: 2 µg/mL (≈ 7.45 µM); MIC (Clostridioides difficile [9]): 8 µg/mL (≈ 29.8 µM); MIC (Clostridioides difficile [10]): 4 µg/mL (≈ 14.9 µM); MIC (Staphylococcus aureus [11]): 2 µg/mL (≈ 7.45 µM); MIC (Clostridioides difficile [12]): 0.5 µg/mL (≈ 1.86 µM); MIC (Acinetobacter sp. [13]): 128 µg/mL (≈ 477 µM); MIC (Clostridioides difficile [14]): 2 µg/mL (≈ 7.45 µM); MIC (Clostridioides difficile [15]): 1 µg/mL (≈ 3.73 µM); MIC (Staphylococcus aureus [16]): 4 µg/mL (≈ 14.9 µM); MIC (Candida albicans [17]): 128 µg/mL (≈ 477 µM); MIC (Cutibacterium acnes [18]): 2 µg/mL (≈ 7.45 µM); MIC (Clostridioides difficile [19]): 2 µg/mL (≈ 7.45 µM); MIC (Clostridioides difficile [20]): 2 µg/mL (≈ 7.45 µM); MIC (Acinetobacter sp. [21]): 128 µg/mL (≈ 477 µM); MIC (Clostridioides difficile [22]): 2 µg/mL (≈ 7.45 µM); MIC (Staphylococcus aureus [23]): 2 µg/mL (≈ 7.45 µM); MIC (Cutibacterium acnes [24]): 4 µg/mL (≈ 14.9 µM); MIC (Clostridioides difficile [25]): 1 µg/mL (≈ 3.73 µM); MIC (Clostridioides difficile [26]): 4 µg/mL (≈ 14.9 µM); MIC [27]: 4 µg/mL (≈ 14.9 µM); MIC [28]: 2 µg/mL (≈ 7.45 µM); MIC (Cutibacterium acnes [29]): 8 µg/mL (≈ 29.8 µM); MIC (Clostridioides difficile [30]): 2 µg/mL (≈ 7.45 µM); MIC (Clostridioides difficile [31]): 1 µg/mL (≈ 3.73 µM); MIC (Candida albicans [32]): 128 µg/mL (≈ 477 µM); MIC (Clostridioides difficile [33]): 0.5 µg/mL (≈ 1.86 µM); MIC (Clostridioides difficile [34]): 0.125 µg/mL (≈ 0.466 µM); MIC (Cutibacterium acnes [35]): 4 µg/mL (≈ 14.9 µM); MIC (Acinetobacter sp. [36]): 128 µg/mL (≈ 477 µM); MIC (Candida albicans [37]): 128 µg/mL (≈ 477 µM); MIC (Staphylococcus aureus [38]): 4 µg/mL (≈ 14.9 µM); MIC (Clostridioides difficile [39]): 1 µg/mL (≈ 3.73 µM)
